In assay [1] the test system is BXPC-3. Put plainly: Cell growth inhibition against pancreatic BXPC-3 cells, 50% reduction in the net protein increase. It counts as functional. The settings on record: Homo sapiens. The essentials: (§1)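 Human tumour lines kept in 5% FBS/RPMI-1640, plated and incubated 24 h before compound dilutions were added. Exposure 48 h, then TCA fixation, washing and sulforhodamine B staining, with optical density read on a plate reader. GI50 is the concentration giving a 50% reduction in net protein increase, calculated from the OD data.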

In another assay the test system is Candida albicans. Put plainly: The minimum inhibitory concentration (MIC) that inhibits all visible growth of the Candida albicans (fungus) at 64 ug/mL; NI is no inhibition. It counts as functional, organism-based. Put shortly: (§2)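 Broth microdilution following NCCLS reference methods (M7-A4 for aerobic bacteria, the yeast broth dilution standard for fungi). MIC is the lowest compound concentration giving optically clear wells, with no visible growth of the test organism.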

Another assay relates to Cryptococcus neoformans. The assay can be described thus: Minimum inhibitory concentration (MIC) that inhibits all visible growth of the Cryptococcus neoformans (fungus) at 64 ug/mL; NI is no inhibition. The class given is functional, organism-based. The essentials:
as §2

Assay [2] concerns DU-145. Put plainly: Cell growth inhibition of prostate DU-145 cells, expressed as 50% reduction in the net protein increase. It counts as functional. The settings on record: Homo sapiens. The essentials:
as §1

The subject of a further assay is Enterobacter cloacae. The assay can be described thus: The minimum inhibitory concentration (MIC) that inhibits all visible growth of the Enterobacter cloacae (bacteria) at 64 ug/mL; NI is no inhibition. It counts as functional, organism-based. The essentials:
as §2

For assay [3], the system named is Enterococcus faecalis. The assay can be described thus: the minimum inhibitory concentration (MIC) that inhibits all visible growth of the Enterococcus faecalis (bacteria) at 64 ug/mL; NI is no inhibition. It counts as functional, organism-based. Put shortly:
as §2

The test system of a further assay is Escherichia coli. Put plainly: The minimum inhibitory concentration (MIC) that inhibits all visible growth of the Escherichia coli (bacteria) at 64 ug/mL; NI is no inhibition. The class given is functional, organism-based. Put shortly:
as §2

The subject of assay [4] is Enterococcus faecalis. The assay can be described thus: The minimum inhibitory concentration (MIC) that inhibits all visible growth of the Enterococcus faecalis (bacteria) at 64 ug/mL; NI is no inhibition. It counts as functional, organism-based. Put shortly:
as §2

Assay [5] deals with KM-20L2. The assay can be described thus: Cell growth inhibition of colon KM20L2 cells, expressed as 50% reduction in the net protein increase. It counts as functional. The settings on record: Homo sapiens. Put shortly: as §1
The subject of assay [6] is Micrococcus luteus. The assay can be described thus: the minimum inhibitory concentration (MIC) that inhibits all visible growth of the Micrococcus luteus (bacteria) at 64 ug/mL; NI is no inhibition. The class given is functional, organism-based. Put shortly:
as §2

The subject of the next assay is NCI-H460. Put plainly: Cell growth inhibition of lung-NSC NCI-H460 cells, expressed as 50% reduction in the net protein increase. The class given is functional. The settings on record: Homo sapiens. The essentials:
as §1

The next assay has as its system Neisseria gonorrhoeae. Put plainly: The minimum inhibitory concentration (MIC) that inhibits all visible growth of the Neisseria gonorrhoeae (bacteria). It counts as functional. The essentials: as §2
The subject of assay [7] is P388. Put plainly: Evaluated for cell growth inhibition of the mouse leukemia P388 cells in 10% horse serum/Fisher media. It counts as functional. Conditions: read-out: ED50 (the source's name). Put shortly: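 Murine P388 leukaemia cells grown in 10% horse serum/Fisher medium, incubated 24 h, then compound dilutions added. After 48 h, cells counted on a Coulter Z1 particle counter and the ED50 for growth inhibition calculated.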

Assay [8] deals with SF-268. Put plainly: Cell growth inhibition of central nervous system (CNS) SF-268 cells, expressed as 50% reduction in the net protein increase. Conditions: Homo sapiens. It counts as functional. Put shortly: as §1
The next assay has as its system Staphylococcus aureus. The assay can be described thus: The minimum inhibitory concentration (MIC) that inhibits all visible growth of the Staphylococcus aureus (bacteria) at 64 ug/mL; NI is no inhibition. The class given is functional, organism-based. The essentials: as §2
In assay [9] the test system is Stenotrophomonas maltophilia. Put plainly: The minimum inhibitory concentration (MIC) that inhibits all visible growth of the Stenotrophomonas maltophilia (bacteria) at 64 ug/mL; NI is no inhibition. It counts as functional, organism-based. Put shortly: as §2
In assay [10] the test system is Streptococcus pneumoniae. The assay can be described thus: The minimum inhibitory concentration (MIC) that inhibits all visible growth of the Streptococcus pneumoniae (bacteria) at 64 ug/mL; NI is no inhibition. The class given is functional, organism-based. Put shortly: as §2
Assay [11] has as its target T1, Tubulin (Bos taurus) (UniProt Q6B856+Q862L2+Q862F3). Put plainly: Inhibition of radiolabeled [3H]colchicine binding to tubulin at a concentration of 2 uM of the compound. The class given is protein assay. The essentials: (§3)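 [3H]colchicine 5.0 µM incubated with tubulin 1.0 µM plus inhibitor at the stated level, 10 min at 37 °C, then colchicine binding measured. Reported as percent inhibition.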

The target in assay [12] is T1, Tubulin (Bos taurus). The assay can be described thus: Inhibition of radiolabeled [3H]colchicine binding to tubulin at a concentration of 5 uM of the compound. The class given is protein assay. Put shortly:
as §3

The target in a further assay is Tubulin (Bos taurus, UniProt Q6B856+Q862L2+Q862F3). The assay can be described thus: Inhibition of tubulin polymerization reported as IC50. The class given is functional.
The subject of assay [13] is BXPC-3. The assay can be described thus: In vitro growth inhibition of BXPC-3 (human pancreatic adenocarcinoma) cell line. It counts as functional.
Assay [14] relates to DU-145. Put plainly: In vitro growth inhibition of DU-145 (human prostate carcinoma) cell line. It counts as functional.
Assay [15] concerns KM-20L2. Put plainly: In vitro growth inhibition of KM20L2 cell line. Conditions: Homo sapiens. The class given is functional.
Assay [16] is described as follows: In vitro growth inhibition of NCI-H460 (human non-small cell lung carcinoma) cell line. The class given is functional.
Assay [17] has as its system P388. Put plainly: In vitro inhibition of P388 (murine leukemia) cell proliferation. The class given is functional. Conditions: Mus musculus, read-out: ED50 (the source's name).
Assay [18] has as its system SF-268. The assay can be described thus: In vitro growth inhibition of central nervous system SF-268 cell line. It counts as functional. Conditions: Homo sapiens.
Assay [19] deals with Streptococcus pneumoniae. Put plainly: The minimum inhibitory concentration (MIC) that inhibits all visible growth of the Streptococcus pneumoniae (bacteria). The class given is functional. The essentials: as §2
In another assay the test system is MCF7. Put plainly: Cell growth inhibition of breast MCF-7 cells, expressed as 50% reduction in the net protein increase. The class given is functional. Conditions: Homo sapiens.
Assay [20] concerns Micrococcus luteus. Put plainly: The minimum inhibitory concentration (MIC) that inhibits all visible growth of the Micrococcus luteus (bacteria) at 64 ug/mL; NI is no inhibition. The class given is functional, organism-based. The essentials: as §2
Assay [21] deals with Micrococcus luteus. The assay can be described thus: the minimum inhibitory concentration (MIC) that inhibits all visible growth of the Micrococcus luteus (bacteria). It counts as functional. Put shortly: as §2

In brackets after ≈: the same amount, converted by molar mass. Activity calls are given as the source filed them.

By GI50 is commonly meant the concentration at which growth is held to half of that of the control. A low value points to more potent growth inhibition. Usually MIC stands for the smallest concentration in the dilution series that meets the test's criterion for growth inhibition. What is called inhibition is how much of the control response was suppressed. A higher inhibition goes with a strong effect. A word on the IC50: it is the midpoint of a concentration-inhibition curve. High values mean weaker potency, low ones greater potency. Turning to `COc1ccc(C(=O)c2cc(OC)cc(OC)c2)cc1`, the GI50 in the assay with BXPC-3 [1] turned out to be 0.42 µg/mL (≈ 1.54 µM); with DU-145 [2], 1.2 µg/mL (≈ 4.41 µM); in the assay with KM-20L2 [5], 0.42 µg/mL (≈ 1.54 µM); in the assay on NCI-H460 it was 0.53 µg/mL (≈ 1.95 µM); with SF-268 [8], 0.86 µg/mL (≈ 3.16 µM). In addition, the MIC entry in the assay on Candida albicans, with Cryptococcus neoformans, in the assay on Enterobacter cloacae, with Enterococcus faecalis [3], in the assay on Escherichia coli and with Enterococcus faecalis [4] was “inactive” each time. Also, the MIC result (in the assay with Micrococcus luteus [6]; in the assay on Staphylococcus aureus; in assay [9]; with Streptococcus pneumoniae [10]) was “inactive” in each case. Moreover, it took 32 µg/mL (≈ 118 µM) to inhibit growth against Neisseria gonorrhoeae (MIC). Moreover, the EC50 with P388 [7] stood at 1.23 µg/mL (≈ 4.52 µM). Besides, the inhibition on Tubulin (Bos taurus) [11] is 47%; at Tubulin (Bos taurus) [12], 69%. At Tubulin, this compound registered an IC50 of 2600 nM.

Consider `O=C(c1ccc(O)cc1)c1cc(O)cc(O)c1`, for which the GI50 worked out at 20.5 µg/mL (≈ 89 µM) in the assay on BXPC-3 [13]; 15 µg/mL (≈ 65.2 µM) in the assay on DU-145 [14]; 24.5 µg/mL (≈ 106 µM) in the assay on KM-20L2 [15]; 25 µg/mL (≈ 109 µM) in assay [16]; 22.3 µg/mL (≈ 96.9 µM) in the assay with SF-268 [18]; 30.6 µg/mL (≈ 133 µM) in the assay on MCF7. For the same compound, the EC50 with P388 [17] was greater than 100 µg/mL. The MIC in the assay on Streptococcus pneumoniae [19] was determined as 64 µg/mL (≈ 278 µM).

In assay [16], `COc1ccc(/C=C\c2cc(O)cc(OC)c2)cc1` registered a GI50 of 0.72 µg/mL (≈ 2.81 µM). For the same compound, the EC50 in the assay on P388 [17] stood at 3.82 µg/mL (≈ 14.9 µM).

The compound `Oc1ccc(/C=C/c2cc(O)cc(O)c2)cc1` [RESVERATROL] yielded an MIC in the assay with Neisseria gonorrhoeae of 16 µg/mL (≈ 70.1 µM). Further, the EC50 in the assay on P388 [17] worked out at 4.49 µg/mL (≈ 19.7 µM).

With `COc1cc(O)cc(C(=O)c2ccc(O)cc2)c1`, the GI50 with BXPC-3 [13] was 21.7 µg/mL (≈ 88.8 µM); in the assay with DU-145 [14], 16.5 µg/mL (≈ 67.6 µM); with KM-20L2 [15], 31.6 µg/mL (≈ 129 µM); in [16] it was 12.1 µg/mL (≈ 49.5 µM); in the assay on SF-268 [18], 26.4 µg/mL (≈ 108 µM); in the assay with MCF7, 26.8 µg/mL (≈ 110 µM). Moreover, the MIC result with Candida albicans, in the assay with Cryptococcus neoformans, in the assay with Enterobacter cloacae, in the assay with Escherichia coli, in the assay with Enterococcus faecalis [4] and with Micrococcus luteus [20] was “inactive” throughout. Also, the MIC entry (in the assay on Staphylococcus aureus; in [9]) was “inactive” in each case. Further, the values for the minimal inhibitory concentration (MIC) against Neisseria gonorrhoeae and against Streptococcus pneumoniae [19] were 32 µg/mL (≈ 131 µM) and 64 µg/mL (≈ 262 µM), respectively. Also, the EC50 with P388 [17] amounted to 26.2 µg/mL (≈ 107 µM).

For the compound `COc1ccc(C(O)c2cc(OC)cc(OC)c2)cc1` (stereo not given), the 50% growth inhibitory concentration (GI50) was found to be 16.1 µg/mL (≈ 58.7 µM) in the assay with BXPC-3 [13]; 23.2 µg/mL (≈ 84.6 µM) in the assay with DU-145 [14]; 21 µg/mL (≈ 76.6 µM) in the assay with KM-20L2 [15]; 21.7 µg/mL (≈ 79.1 µM) in assay [16]; 23.3 µg/mL (≈ 84.9 µM) in the assay on SF-268 [18]. For the same compound, the EC50 with P388 [17] was 20.2 µg/mL (≈ 73.6 µM).

As for `COc1cc(OC)cc(C(O)c2ccc(O)cc2)c1` (stereo not given), the GI50 in the assay on BXPC-3 [13] was 1.3 µg/mL (≈ 4.99 µM); in the assay with DU-145 [14], 5.8 µg/mL (≈ 22.3 µM); in the assay with KM-20L2 [15] it was 5.3 µg/mL (≈ 20.4 µM); in assay [16], 2.3 µg/mL (≈ 8.84 µM); in the assay with SF-268 [18], 0.65 µg/mL (≈ 2.5 µM); in the assay on MCF7, 2 µg/mL (≈ 7.68 µM). Besides, the MIC entry in the assay on Candida albicans, in the assay with Cryptococcus neoformans, with Enterobacter cloacae, in the assay on Enterococcus faecalis [3], in the assay on Escherichia coli and with Enterococcus faecalis [4] was “inactive” throughout. Moreover, the MIC result (in the assay on Micrococcus luteus [6]; with Staphylococcus aureus; in assay [9]) was “inactive” each time. Also, the minimal inhibitory concentration (MIC) with Neisseria gonorrhoeae was 4 µg/mL (≈ 15.4 µM); with Streptococcus pneumoniae [19], 16 µg/mL (≈ 61.5 µM). Further, the EC50 in the assay on P388 [17] was greater than 10 µg/mL.

With `COc1ccc(/C=C/c2cc(O)cc(OC)c2)cc1`, inhibition of growth against Micrococcus luteus [21] (MIC) required 16 µg/mL (≈ 62.4 µM). The EC50 in the assay with P388 [17] worked out at 31.5 µg/mL (≈ 123 µM).

For the compound `COc1ccc(/C=C/c2cc(OC)cc(OC)c2)cc1` [TRISMETHOXYRESVERATROL], the GI50 in the assay with BXPC-3 [13] is 0.35 µg/mL (≈ 1.29 µM); in the assay on DU-145 [14], 1.5 µg/mL (≈ 5.55 µM); in assay [16] it was 0.62 µg/mL (≈ 2.29 µM); in the assay on SF-268 [18], 0.56 µg/mL (≈ 2.07 µM). Further, the EC50 in the assay with P388 [17] was found to be 2.77 µg/mL (≈ 10.2 µM).

For the origin of these results see ChEMBL document CHEMBL1135463 (J Med Chem, 2002).
